Results from ChEMBL document CHEMBL4422620, “Synthesis of novel morpholine, thiomorpholine and N-substituted piperazine coupled 2-(thiophen-2-yl)dihydroquinolines as potent inhibitors of Mycobacterium tuberculosis” (Eur J Med Chem, 2019).
≈ marks a conversion by molar mass, not a printed value.

Assays:
[1] = system: Mycobacterium tuberculosis; assay: Antitubercular activity against Mycobacterium tuberculosis H37Rv after 7 days by Alamar blue assay; format: functional; details: 168 h
Method in brief: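 M. tuberculosis H37Rv inoculum from fresh LJ medium resuspended in 7H9-S (7H9 broth, 0.1% casitone, 0.5% glycerol, OADC), adjusted to McFarland No. 1, diluted 1:20. Serial two-fold drug dilutions in 7H9-S, with growth and sterile controls. Incubated at 37°C in normal atmosphere for 7 days, then Alamar blue added and plates re-incubated overnight. MIC was the lowest concentration fully inhibiting growth.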

[2] = Cytotoxicity against human HEK293T cells assessed as inhibition of cell growth at 50 ug/ml after 72 hrs by MTT assay relative to control; format: cell-based, HEK-293T; details: read-out: GI
Method in brief: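 HEK-293T cells exposed to compounds at 50 μg/mL for 72 h. Viability was read as cellular conversion of MTT to formazan and expressed as percentage inhibition.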

Compound	MIC [1] [µg/mL]	inhibition at 72 h, 50 ug/ml [2] [%]
ClC1=C(CN2CCN(CC3OCCO3)CC2)CCc2nc(-c3cccs3)ccc21	12.5 (≈ 28.9 µM)	
CC(C)(C)OC(=O)N1CCN(CC2=C(Cl)c3ccc(-c4cccs4)nc3CC2)CC1	25 (≈ 56.1 µM)	
COc1ccccc1N1CCN(CC2=C(Cl)c3ccc(-c4cccs4)nc3CC2)CC1	6.25 (≈ 13.8 µM)	36.7
ClC1=C(CN2CCN(c3ccc(Cl)cc3)CC2)CCc2nc(-c3cccs3)ccc21	25 (≈ 54.8 µM)	
Fc1ccccc1N1CCN(CC2=C(Cl)c3ccc(-c4cccs4)nc3CC2)CC1	6.25 (≈ 14.2 µM)	32.6
ClC1=C(CN2CCN(Cc3ccc(Cl)cc3)CC2)CCc2nc(-c3cccs3)ccc21	12.5 (≈ 26.6 µM)	
FC(F)(F)c1ccc(N2CCN(CC3=C(Cl)c4ccc(-c5cccs5)nc4CC3)CC2)cc1	25 (≈ 51 µM)	
CC(=O)c1ccc(N2CCN(CC3=C(Cl)c4ccc(-c5cccs5)nc4CC3)CC2)cc1	25 (≈ 53.9 µM)	
ClC1=C(CN2CCN(Cc3ccccc3)CC2)CCc2nc(-c3cccs3)ccc21	1.56 (≈ 3.58 µM)	19.9
ClC1=C(CN2CCSCC2)CCc2nc(-c3cccs3)ccc21	25 (≈ 68.9 µM)	
ClC1=C(CN2CCN(c3ccccc3)CC2)CCc2nc(-c3cccs3)ccc21	25 (≈ 59.2 µM)	
ClC1=C(CN2CCN(c3ccccn3)CC2)CCc2nc(-c3cccs3)ccc21	1.56 (≈ 3.69 µM)	20.1
ClC1=C(CN2CCN(Cc3ccc4c(c3)OCO4)CC2)CCc2nc(-c3cccs3)ccc21	25 (≈ 52.1 µM)	
O=C(C1CC1)N1CCN(CC2=C(Cl)c3ccc(-c4cccs4)nc3CC2)CC1	3.12 (≈ 7.55 µM)	28.9
ClC1=C(CN2CCOCC2)CCc2nc(-c3cccs3)ccc21	6.25 (≈ 18 µM)	34
Cc1ccccc1N1CCN(CC2=C(Cl)c3ccc(-c4cccs4)nc3CC2)CC1	25 (≈ 57.3 µM)	
O=C(O)c1cn(C2CC2)c2cc(N3CCNCC3)c(F)cc2c1=O [CIPROFLOXACIN]	1.56 (≈ 4.71 µM)	
CC[C@@H](CO)NCCN[C@@H](CC)CO [ETHAMBUTOL]	3.13 (≈ 15.3 µM)	
NNC(=O)c1ccncc1 [ISONIAZID]	0.1 (≈ 0.729 µM)	
CO[C@H]1/C=C/O[C@@]2(C)Oc3c(C)c(O)c4c(O)c(c(/C=N/N5CCN(C)CC5)c(O)c4c3C2=O)NC(=O)/C(C)=C\C=C\[C@H](C)[C@H](O)[C@@H](C)[C@@H](O)[C@@H](C)[C@H](OC(C)=O)[C@@H]1C [RIFAMPIN]	0.2 (≈ 0.243 µM)	
